Results from ChEMBL document CHEMBL4138201, “Synthesis and biological evaluation of sulfur-containing shikonin oxime derivatives as potential antineoplastic agents” (Eur J Med Chem, 2018).

Assays:
[1] = Induction of NO release in phosphate buffer at pH 7.4 at 0.1 mM measured after 4 hrs in presence of N-acetylcysteine by Griess assay; assay type: functional
Outline: (§1)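 Percentage of NO released in vitro measured by Griess assay against a standard curve. Incubation in 0.5 mM N-acetylcysteine, read hourly from 1 to 6 h.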

[2] = Cytotoxicity against human HSF cells after 48 hrs by MTT assay; assay type: cell-based
Outline: (§2)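 MTT colorimetric assay. Shikonin and 5-fluorouracil served as reference agents. IC₅₀ obtained by linear regression of each compound's concentration–response curve.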

Bel-7402 = assay: Cytotoxicity against human Bel7402 cells after 48 hrs by MTT assay; assay type: functional, cell-based; conditions: Bel-7402, 48 h; outline: as §2
[3] = Induction of NO release in phosphate buffer at pH 7.4 at 0.1 mM measured after 1 hr in presence of N-acetylcysteine by Griess assay; assay type: functional; outline: as §1
[4] = Induction of NO release in phosphate buffer at pH 7.4 at 0.1 mM measured after 2 hrs in presence of N-acetylcysteine by Griess assay; assay type: functional; outline: as §1
[5] = Induction of NO release in phosphate buffer at pH 7.4 at 0.1 mM measured after 3 hrs in presence of N-acetylcysteine by Griess assay; assay type: functional; outline: as §1
MCF7 = assay: Cytotoxicity against human MCF7 cells after 48 hrs by MTT assay; assay type: functional, cell-based; conditions: MCF7, 48 h; outline: as §2
[6] = Induction of NO release in phosphate buffer at pH 7.4 at 0.1 mM measured after 6 hrs in presence of N-acetylcysteine by Griess assay; assay type: functional; outline: as §1
MGC-803 = assay: Cytotoxicity against human MGC803 cells after 48 hrs by MTT assay; assay type: functional, cell-based; conditions: MGC-803, 48 h; outline: as §2
[7] = Induction of NO release in phosphate buffer at pH 7.4 at 0.1 mM measured after 5 hrs in presence of N-acetylcysteine by Griess assay; assay type: functional; outline: as §1
HCT-15 = assay: Cytotoxicity against human HCT15 cells after 48 hrs by MTT assay; assay type: functional, cell-based; conditions: HCT-15, 48 h; outline: as §2

SMILES | Activity [1] [%] | IC50 [2] [µM] | IC50 (Bel-7402) [µM] | Activity [3] [%] | Activity [4] [%] | Activity [5] [%] | IC50 (MCF7) [µM] | Activity [6] [%] | IC50 (MGC-803) [µM] | Activity [7] [%] | IC50 (HCT-15) [µM]
COc1cc(C(CC=C(C)C)SCCC(C)C)c(OC)c2c1/C(=N/O)C=C/C2=N\O (stereo not drawn) | 0.038 | > 50 | 5.43 | 0.023 | 0.027 | 0.033 | 27.2 | 0.024 | 3.36 | 0.029 | 1.14
COc1ccc(C(=O)SC(CC=C(C)C)c2cc(OC)c3c(c2OC)/C(=N/O)C=C/C3=N\O)cc1 (stereo not drawn) | 0.064 | > 50 | 1.09 | 0.038 | 0.045 | 0.058 | 17.1 | 0.053 | 0.93 | 0.059 | 0.61
COc1ccc(C(=O)SC(CC=C(C)C)c2cc(OC)c3c(c2OC)/C(=N/O)C=C/C3=N\O)cc1OC (stereo not drawn) | 0.079 | > 50 | 0.66 | 0.041 | 0.05 | 0.063 | 14.9 | 0.065 | 1.17 | 0.073 | 0.39
